We go through 1 molecule from article PMC8263925 (The Journal of General Physiology, 2021).

The test system of one experiment is Hv1 R211A. The experiment in a line: Inside-out patch time course of inhibition, mutant channel. Conditions: 50 µM. The format is cell-based, human. The gist of the method: (§1)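 Xenopus oocytes injected with mutant-channel mRNA 1–3 d earlier, kept at 18°C in ND96. Inside-out patches at 22 ± 1°C in symmetric Mes/TEA solutions, pH 6.0. Held at −40 mV and pulsed to +120 mV at relative depolarization time 0.2 (3 s/15 s). 50 µM perfused into bath. End-pulse current leak- and rundown-corrected. Decay fitted double-exponentially (τfast, τslow, cfast, cslow); washout recovery single-exponentially (τoff).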

For the next experiment, the target named is T1, Hv1 E153C (Homo sapiens, UniProt Q96D96, E153C).
T1 sequence (Q96D96 1-273 E153C): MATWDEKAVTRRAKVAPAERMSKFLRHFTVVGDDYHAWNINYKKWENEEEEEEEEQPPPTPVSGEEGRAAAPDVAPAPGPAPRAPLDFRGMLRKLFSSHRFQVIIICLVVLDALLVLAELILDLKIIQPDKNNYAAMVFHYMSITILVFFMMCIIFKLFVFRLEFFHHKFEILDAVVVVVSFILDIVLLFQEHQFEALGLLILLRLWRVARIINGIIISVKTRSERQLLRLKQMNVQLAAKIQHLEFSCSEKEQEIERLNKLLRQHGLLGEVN
The experiment is described as above. The format is cell-based. The gist of the method:
as §1

A further experiment addresses T2, Hv1 F156A (Homo sapiens, UniProt Q96D96, F156A).
T2 sequence (Q96D96 1-273 F156A): T1 sequence (Q96D96 1-273 E153C) with C153E, F156A
The description is as above. Type of experiment: cell-based. Conditions: 50 µM. In short, it runs like this:
as §1

In another experiment the target is T3, Hv1 R208K (Homo sapiens, UniProt Q96D96, R208K).
T3 sequence (Q96D96 1-273 R208K): T1 sequence (Q96D96 1-273 E153C) with C153E, R208K
Described as above. The format is cell-based. Conditions: 50 µM; fast component not resolved from slow component. The gist of the method:
as §1

Another experiment deals with T4, monomeric Hv1 (Homo sapiens, UniProt Q96D96).
T4 sequence (Q96D96 97-227 limits assumed): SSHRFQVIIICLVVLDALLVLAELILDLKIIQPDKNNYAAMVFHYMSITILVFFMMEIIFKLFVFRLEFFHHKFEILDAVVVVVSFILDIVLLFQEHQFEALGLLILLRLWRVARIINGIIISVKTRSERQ
The experiment in a line: Inside-out patch time course of inhibition, monomeric Hv1 chimera. The format is cell-based. Conditions: 50 µM.

The target of another experiment is T5, Hv1 K157Q (Homo sapiens, UniProt Q96D96, K157Q).
T5 sequence (Q96D96 1-273 K157Q): T1 sequence (Q96D96 1-273 E153C) with C153E, K157Q
The experiment in a line: Inside-out patch time course of inhibition, mutant channel. The format is cell-based. Conditions: 50 µM. In short, it runs like this:
as §1

The target in experiment [1] is T6, Hv1 WT (Homo sapiens, UniProt Q96D96).
T6 sequence (Q96D96 1-273): T1 sequence (Q96D96 1-273 E153C) with C153E
The experiment in a line: Kinetic simulation of HIF-mediated inhibition, four-state model S. Conditions: room temperature, closed VSD.

Experiment [2] deals with T6, Hv1 WT. The experiment in a line: G-V. The format is cell-based. In short, it runs like this:
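Oocytes expressing WT channel (mRNA injected 1–3 d before). Inside-out patches at 22 ± 1°C; bath and pipette 100 mM Mes, 30 mM TEA methanesulfonate, 5 mM TEA chloride, 5 mM EGTA, pH 6.0. Steps to −20 to +130 mV, tails at −40 mV, with or without 50 µM in bath. G = (Itest − Itail)/(Vtest − Vtail), rundown-corrected via reference step. Boltzmann fit gave V1/2 and slope. ≥5 patches, SEM.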

The target in experiment [3] is T6, Hv1 WT. The experiment in a line: Inside-out patch, pulsed application of inhibitor to the closed channel. Conditions: for channel inhibition under pulsed conditions: 100 µM pulses. The format is cell-based. In short, it runs like this:
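WT channel, inside-out oocyte patches, pH 6.0. Test compound (100 µM) applied in 3 s pulses while the membrane was held closed at −40 mV, or at 0 mV or −80 mV. Current read after each pulse with a step to +120 mV. Control pulses of a reference Hv1 inhibitor given first to confirm complete washout between depolarizations.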

Each structure is given as a SMILES string. Numbering of substitutions follows the chain as printed. Where only a bound is given, the exact number is not on record here.

On to `Cc1[nH]c(N)nc1CCC(=O)c1cc(F)cc(F)c1` [HIF, 3-(2-amino-5-methyl-1H-imidazol-4-yl)-1-(3,5-difluorophenyl)propan-1-one], for which, in the experiment with Hv1 R211A, the “higher inhibition (decreased steady-state remaining current) vs WT” value came out at 15% and the “reduction in τslow vs WT” value turned out to be 64%. In addition, the “total extent of inhibition vs WT” value on Hv1 E153C (50 µM) is “did not decrease”. Besides, the “relative contribution of the slow component, cslow / (cfast + cslow)” value at Hv1 E153C (50 μM, RDT = 0.2) is listed as 0.80. The “τoff, recovery from inhibition” value at Hv1 E153C (after 50 µM, RDT = 0.2) was found to be 294 ± 57 s. Also, on Hv1 F156A, the “effect of mutation on inhibition” value is on record as “did not result in any significant change”. The “extent of inhibition compared with WT” value at Hv1 R208K is given as “slightly increased”. Further, the “extent of inhibition compared with WT” value on monomeric Hv1 is “not reduced”. Further, on Hv1 K157Q, the “reduction of the extent of inhibition vs WT” value is reported as 46% and the τslow is recorded as above 200 s. In addition, the “energy barriers to cross in and out of site 2” value at Hv1 WT [1] is around 20 kcal/mol. The “shift to more positive potentials in the V1/2 of activation” value on Hv1 WT [2] (50 μM, pHi = pHo = 6.0) is recorded as around 15 mV. Further, the “slope of G-V curve in the presence of inhibitor” value on Hv1 WT [2] (50 µM, pHi = pHo = 6.0 (11 ± 1 without HIF)) was determined as 13 ± 1 mV. Further, the “V1/2 of G-V curve in the presence of inhibitor” value at Hv1 WT [2] (50 µM, pHi = pHo = 6.0 (53 ± 3 mV without HIF)) was 68 ± 2 mV. Also, the “τ of current decay under pulsed application” value on Hv1 WT [3] (100 μM for 3 s pulses, membrane at −40 mV during application, single-exponential) is listed as 46 ± 4 s. In addition, the “channel inhibition under pulsed conditions” value on Hv1 WT [3] (membrane held at 0 mV) is 55 ± 3%. Further, on Hv1 WT [3] (membrane held at −80 mV), the “channel inhibition under pulsed conditions” value amounted to 33 ± 4%.
